Mot1-301 SUMO – yeast Mot1-301 growth rescue at high temperature, primary screen, SUMOylation pathway inhibitor project, S. cerevisiae, ATP luminescence, 38.5C | S. cerevisiae Mot1-301 growth rescue; percent above DMSO median, 100 means doubled | AID 2716, 2010 | actives 1% (n = 320,000) | growth rescue, % at 18.8 µM;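 active = every valid replicate shows activation above 250% relative to neutral control wells; inactive = the rest, any valid replicate at or below 250%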;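 note: OY570 slx delta 5 strain wells were the positive control but not used for scaling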
CSC inhib – cancer stem cell viability inhibitors, primary screen, luminescence; cancer stem cell-like cells viability; inhibition, % at 7.5 µM; actives 1.1% (n = 300,000); in the data active = inhibition above about 75%; tested in HMLE shEcad cells
Beta cell apopt – inhibitors of cytokine-induced beta cell apoptosis, primary screen, luminescence; actives 0.8% (n = 300,000); protection from apoptosis, % (concentration not given with the values); AID 435005, 2010; INS-1E cytokine-induced death, ATP luminescence, 48 h; percent of positive-control rescue, neutral wells zero;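 active = Every replicate reaches about 75%, or at least half do and their mean reaches it too, limit read from the data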;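 note: 0% = cytokine-treated negative control wells and 100% = positive control rescue; higher means more ATP so stronger rescue from cytokine killing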
WT yeast gro inh – growth inhibition of WT strain, primary screen, mitochondrial fusion inhibitor project, WT and mutant strains, chemical genetic; mitochondrial fusion phenotypic screen; inhibition, % at 10 µM; actives 2.1% (n = 190,000); AID 1362, 2008; in the data active = inhibition above about 58%; tested in S. cerevisiae
T cruzi inh – inhibitors of intracellular T. cruzi growth, primary screen, luminescence, NIH3T3 host cells | inhibition, % (test concentration not listed) | actives 1.4% (n = 300,000) | T. cruzi beta-gal in NIH3T3, 90 h | AID 1885, 2009;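 active = mean inhibition across valid replicates above about 55%, limit read from the data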;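 note: signal also drops with host cell toxicity which is not excluded here; 0% = plate median of DMSO wells and 100% = zero luminescence signal; higher percent means less beta-gal luminescence so fewer parasites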
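Test system: β-gal T. cruzi (Tulahuen C4) inside NIH/3T3 cells / Quantity: 5,000 cells/well / Measured by: luminescence from GalScreen with 0.05% NP40, read after 60 min / Medium: DMEM plus 2% FBS / Measure: parasite load inhibition, % / Reagent: Tulahuen C4 trypomastigotes, 5000/well / Schedule: co-culture of at least 90 h after 3 h attachment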
Efflux pump mplx – inhibitors of Candida efflux pumps in yeast, primary screen, S. cerevisiae, Nile Red, multiplex; AID 485275, 2010; inhibition, % at 10 µM; actives 0.44% (n = 330,000); S. cerevisiae Candida pump triplex;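 active = plate passing quality check with inhibition over a set limit, or well fluorescence over plate mean plus 4 SD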;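 note: Nile Red retained in pooled yeast measured as flow cytometry median fluorescence; 0% = buffer negative control and 100% = Enniatin B positive control; higher means more Nile Red kept so more efflux inhibition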
The depositor's hits bear a star; x = no result shown; + = active, no number. In the library only some 4.8% were active in any assay of this set; here they are far more common.

SMILES | Mot1-301 SUMO | CSC inhib | Beta cell apopt | WT yeast gro inh | T cruzi inh | Efflux pump mplx
Cc1c(O)c2c(=O)n(-c3ccccc3)c(-c3ccccc3)cc2oc1=O | 48 | 40 | -3 | -1 | 7 | 0
COc1ccc(NC(=O)c2c(N)no[n+]2[O-])cc1 | 32 | 103* | 3 | -10 | 39 | 0
COc1ccccc1NC(=S)N(c1ccccc1)C(C)C | -1 | 3 | 11 | -3 | 9 | 0
CN(CCOc1ccccc1)C(=O)c1cc(S(=O)(=O)N2CCCCC2)ccc1Cl | 5 | -5 | 5 | x | 6 | 0
COc1ccc(Cl)cc1NC(=O)CN1C(=O)NC(Cc2c[nH]c3ccccc23)C1=O (stereo unspecified) | -5 | -2 | 0 | x | x | 0
Cc1cccc(-n2c(=O)[nH]c3c(C(N)=O)nc(-c4ccccc4Cl)nc32)c1 | 4 | -12 | 0 | 9 | 15 | 0
CCOc1cc(/C=N/NC(=O)C(C)Sc2ccccc2)ccc1O (stereo unspecified) | x | -7 | -3 | 14 | -14 | 0
CCCCC(=O)NC(c1ccco1)c1cc(Cl)c2cccnc2c1O (stereo unspecified) | -9 | 102* | 104* | -9 | 63* | 0
Cc1nn(C)cc1CN(C)S(=O)(=O)c1cccc([N+](=O)[O-])c1 | 550* | -12 | 3 | -5 | 1 | 0
Cc1ccc(Nc2nc(N)nc(CCl)n2)cc1 | 8 | -12 | -4 | x | 3 | 0
Cc1nn(-c2ccc(F)cc2)c(Cl)c1/C=C1\C(=O)Nc2ccccc21 | -16 | 79* | -5 | 50 | -26 | 0
CCS(=O)(=O)c1ncc(Cl)c(C(=O)Nc2ccc(S(=O)(=O)N3CCCC(C)C3)cc2)n1 (stereo unspecified) | -3 | 118* | 106* | x | 56* | 0
COC(=O)N/N=C/c1ccc([N+](=O)[O-])o1 | x | -14 | 1 | -17 | 55* | 0
CC(=O)Oc1ccc(N2C(=O)c3cccc4c([N+](=O)[O-])ccc(c34)C2=O)cc1 | 2 | 38 | x | x | 12 | 1
O=C(CN1C(=O)NC2(CCCC2)C1=O)N1CCN(c2ccccc2O)CC1 | 15 | 10 | 0 | x | -6 | 0
O=C(Cc1c(O)c2ccccc2[nH]c1=O)NCc1ccccc1F | 16 | 7 | -2 | 60* | -10 | 0
CC(C)c1nnc(NC(=O)CCC(=O)NC2CC2)s1 | -12 | -16 | x | x | -8 | 0
O=C(NC(c1ccc(Cl)cc1)c1c(O)ccc2ccccc12)c1ccccc1 (stereo unspecified) | -23 | 107* | 98* | 56 | x | 0
CC(C)N(Cc1ccccc1)C(=S)NC1CCCCC1 | 1 | -4 | -4 | 64* | -10 | 0
CC(C)(C)c1ccc(OC(=O)c2ccc(-n3cncn3)nc2)cc1 | -24 | -16 | -1 | 7 | -7 | 0
O=C(Nc1ccc(N2CCCCC2)c(Cl)c1)c1ccc(N2CCOCC2)c([N+](=O)[O-])c1 | 4 | 51 | 31 | 1 | 62* | 0
CSc1ccc(-c2nc(CN(C)C3CCOC3)c(C)o2)cc1 (stereo unspecified) | 18 | -4 | -1 | 12 | -11 | 0
c1ccc2c(c1)ncn2CCCCOc1ccc2c(c1)CCC2 | 0 | 0 | 91* | 69* | -2 | 0
O=C(Nc1nc(-c2cccs2)cs1)c1ccc([N+](=O)[O-])o1 | 146 | 90* | -11 | x | x | 0
Cc1ccc2oc(=O)n(CCCOc3ccccc3C)c2c1 | 468 | -1 | -9 | 64* | -3 | 0
SMILES | Mot1-301 SUMO | CSC inhib | Beta cell apopt | WT yeast gro inh | T cruzi inh | Efflux pump mplx
C(=N\Nc1nc(Nc2ccccc2)nc(N2CCCCC2)n1)/c1ccco1 | -18 | -3 | 18 | 69* | 16 | 0
CCN(CC)CCCn1c(=S)[nH]c2cc(Cl)ccc2c1=O | -9 | x | 0 | -7 | -22 | 0
Cc1ccc(NNC(=O)c2c(C)noc2C)cc1Cl | 181 | 98* | 3 | x | 39 | 0
Cc1ccccc1C(=O)Nc1ccc(-c2nc3ccc(C(=O)c4ccccc4)cc3[nH]2)cc1 | -1 | 84* | 14 | -14 | 50 | 0
Cc1ccc(C(C)C)cc1OCC(=O)N/N=C/c1ccc2c(c1)OCCO2 | 38 | 38 | -8 | 77* | -15 | -1
Oc1c(Cl)cc(Cl)cc1/C=N/Nc1ncc(Br)cn1 | 207 | -2 | 86* | 0 | 53 | 0
CSc1ccc(OC2CCN(Cc3ccccc3)CC2)cc1 | 39 | 37 | -8 | 63* | 16 | 0
CCOC(=O)C1CCN(S(=O)(=O)c2cc(C(=O)OC)n(C)c2)CC1 | -11 | -7 | 2 | x | 6 | 0
CCOC(=O)CSc1nc2ccccc2c(=O)n1CC | -8 | 7 | 0 | -7 | 6 | 0
O=C(COc1cccnc1[N+](=O)[O-])NCc1cccs1 | 3 | -21 | 0 | -8 | -2 | 0
COc1ccc(C(=O)CSc2nnc3n2CCCN3C(=O)Nc2ccccc2)cc1 | 219 | -10 | 1 | x | -9 | 0
O=C(/C=C/c1ccc(Cl)cc1)NC(=S)NN1CCCCC1c1cccnc1 (stereo unspecified) | 1 | 12 | 2 | 66* | -24 | 1
O=C(Nc1ccc(NC(=O)c2ccc([N+](=O)[O-])o2)cc1Cl)c1ccco1 | 10 | 54 | 0 | x | 13 | 0
O=C(NCc1cccs1)c1nc2c(nnn2Cc2ccccc2Cl)c(=O)[nH]1 | -25 | 111* | 5 | -7 | 41 | 0
CCOC(=O)c1ccc2c(c1)nc(SCC(=O)N1CCCCC1)n2CC | 293* | -9 | 4 | -4 | -9 | 0
Cc1ccc2c(c1C)OC(=O)CC2c1ccccc1 (stereo unspecified) | 128 | -15 | 1 | x | -3 | 0
CN(C)CCCN(C(=O)CCOc1ccccc1)c1nc2c(F)cccc2s1 | x | x | x | 11 | 59* | x
COc1ccccc1N1CCN(C(=O)c2oc3ccc(Br)cc3c2C)CC1 | -11 | 57 | 3 | 79* | 0 | 0
Cc1ccccc1NS(=O)(=O)c1ccc(C(=O)NCC(c2ccco2)N2CCCCC2)cc1 (stereo unspecified) | 3 | -6 | 6 | x | 1 | 0
Fc1ccc(-c2noc(C3CCN(Cc4cccnc4)CC3)n2)cc1 | 848* | -2 | -1 | 22 | 36 | 0
O=c1/c(=C\c2cccc(O)c2)sc2nc(-c3ccccc3)c(-c3ccccc3)n12 | 6 | 91* | 10 | x | -13 | 0
